Our source for the IC50 values is ChEMBL document CHEMBL3600341, “Discovery of a series of novel compounds with moderate anti-hepatitis C virus NS3 protease activity in vitro” (Bioorg Med Chem, 2015).

SMILES strings stand for the structures. Some results are limits rather than exact numbers.

This assay can be described thus: Inhibition of HCV NS3/4A protease using RET S1 as substrate preincubated for 10 mins followed by substrate addition measured for 30 mins by FRET analysis. Set-up: species or system Hepacivirus hominis. The procedure, abridged: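 NS3/4A protease activity followed by intramolecular FRET with quenched-fluorogenic substrate Ac-DED(EDANS)EEAbuY[COO]ASK(DABCYL). Buffer 30 mM HEPES pH 7.5, 40% glycerol, 10 mM DTT, 2% DMSO. Ten-dose 4-fold serial dilution of compound in DMSO; 10 min preincubation, substrate added to start. Kinetic read 30 min, ex 335 nm/em 495 nm. IC50 from percent inhibition versus inhibitor concentration.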
What is called IC50 is the concentration at which inhibition is half-maximal. Read a high IC50 as weaker potency. The compound `Cc1ccc(S(=O)(=O)NC(=O)[C@H](CC(C)C)NC(=O)[C@@H]2C[C@H](n3cc(-c4ccccc4)nn3)CN2C(=O)[C@@H](NC(=O)c2cccs2)C2CCCCC2)cc1` yielded an IC50 of 1.9 µM.
Turning to `Cc1ccc(S(=O)(=O)NC(=O)[C@H](CC(C)C)NC(=O)[C@@H]2C[C@H](n3cc(-c4ccccc4)nn3)CN2C(=O)[C@@H](NC(=O)c2ccco2)C(C)(C)C)cc1`, the IC50 is 34 µM.
The result for `Cc1ccc(S(=O)(=O)NC(=O)[C@H](CC(C)C)NC(=O)[C@@H]2C[C@H](n3cc(-c4ccccc4)nn3)CN2C(=O)[C@@H](NC(=O)c2ccccc2)C2CCCCC2)cc1` reads 2.5 µM.
In the case of `Cc1ccc(S(=O)(=O)NC(=O)[C@H](CC(C)C)NC(=O)[C@@H]2C[C@H](n3cc(-c4ccccc4)nn3)CN2C(=O)[C@H](Cc2ccccc2)NC(=O)OC(C)(C)C)cc1` it was 5.9 µM; in that of `Cc1ccc(S(=O)(=O)NC(=O)[C@H](CC(C)C)NC(=O)[C@@H]2C[C@H](n3cc(-c4ccccc4)nn3)CN2C(=O)[C@H](Cc2ccccc2)NC(=O)C(C)C)cc1`, more than 100 µM.
In the case of `Cc1ccc(S(=O)(=O)NC(=O)[C@H](CC(C)C)NC(=O)[C@@H]2C[C@H](n3cc(-c4ccccc4)nn3)CN2C(=O)[C@H](Cc2c[nH]c3ccccc23)NC(=O)OC(C)(C)C)cc1` it was 5.6 µM; in that of `Cc1ccc(S(=O)(=O)NC(=O)[C@H](CC(C)C)NC(=O)[C@@H]2C[C@H](n3cc(-c4ccccc4)nn3)CN2C(=O)[C@@H](NC(=O)OC(C)(C)C)C(C)(C)C)cc1`, more than 100 µM; in that of `O=C(N[C@H](C(=O)N1C[C@@H](n2cc(-c3ccccc3)nn2)C[C@H]1C(=O)N[C@H](Cc1ccccc1)C(=O)NS(=O)(=O)C1CC1)C1CCCCC1)OCc1ccccc1`, 4.5 µM.
For the compound `CC(C)(C)OC(=O)N[C@H](C(=O)N1C[C@@H](n2cc(-c3ccccc3)nn2)C[C@H]1C(=O)N[C@H](Cc1ccccc1)C(=O)NS(=O)(=O)C1CC1)C1CCCCC1`, the IC50 came out at 72 µM.
The result for `O=C(N[C@H](C(=O)N1C[C@@H](n2cc(-c3ccccc3)nn2)C[C@H]1C(=O)N[C@H](Cc1ccccc1)C(=O)NS(=O)(=O)C1CC1)C1CCCCC1)c1ccccc1` reads 7.4 µM; that for `CC(C)C(=O)N[C@H](C(=O)N1C[C@@H](n2cc(-c3ccccc3)nn2)C[C@H]1C(=O)N[C@H](Cc1ccccc1)C(=O)NS(=O)(=O)C1CC1)C1CCCCC1`, more than 100 µM; that for `CC(C)C[C@H](NC(=O)OC(C)(C)C)C(=O)N1C[C@@H](n2cc(-c3ccccc3)nn2)C[C@H]1C(=O)N[C@H](Cc1ccccc1)C(=O)NS(=O)(=O)C1CC1`, more than 100 µM.
The result for `CC(C)(C)OC(=O)N[C@@H](Cc1ccccc1)C(=O)N1C[C@@H](n2cc(-c3ccccc3)nn2)C[C@H]1C(=O)N[C@H](Cc1ccccc1)C(=O)NS(=O)(=O)C1CC1` reads 7.1 µM.
The result for `CC(C)(C)OC(=O)N[C@H](C(=O)N1C[C@@H](n2cc(-c3ccccc3)nn2)C[C@H]1C(=O)N[C@H](Cc1ccccc1)C(=O)NS(=O)(=O)C1CC1)C(C)(C)C` reads more than 100 µM; that for `COc1ccc(C(=O)N[C@H]2C[C@@H](C(=O)N[C@@H](CC(C)C)C(=O)NS(=O)(=O)C3CC3)N(C(=O)[C@@H](NC(=O)OC(C)(C)C)C(C)(C)C)C2)cc1`, more than 100 µM; that for `CC(C)C[C@H](NC(=O)[C@@H]1C[C@H](NC(=O)c2ccc3ccccc3c2)CN1C(=O)[C@@H](NC(=O)OC(C)(C)C)C(C)(C)C)C(=O)NS(=O)(=O)C1CC1`, more than 100 µM.
Consider `Cc1cccc(Nc2ccccc2C(=O)N[C@H]2C[C@@H](C(=O)N[C@@H](CC(C)C)C(=O)NS(=O)(=O)C3CC3)N(C(=O)[C@@H](NC(=O)OC(C)(C)C)C(C)(C)C)C2)c1C`, for which the midpoint of inhibition, the IC50, lay at 2.1 µM.
Take `CCC[C@H](NC(=O)[C@@H]1[C@H]2CCC[C@H]2CN1C(=O)[C@@H](NC(=O)[C@@H](NC(=O)c1cnccn1)C1CCCCC1)C(C)(C)C)C(=O)C(=O)NC1CC1` [TELAPREVIR]: the concentration for half-maximal inhibition (IC50) amounted to 0.45 µM.
